Data on six compounds can be found in paper PMC4857052 (Molecular pharmacology, 2012).

“And” between values parts separate entries of the source, which are not always exact repeats. Equal values may be shown once. Read-outs that look alike come from different tables or passages of the source. A value given as a limit tells only on which side of the number the result lay.

The target in one data set is TbU1. The settings on record: procyclic forms (PCF), ref De Koning and Jarvis (1998), Papageorgiou et al. (2005), Gudin et al. (2006), cited from earlier work; for Ki, U1: NE = no effect on uptake at concentration indicated.
A further data set addresses TbU2. The conditions noted are these: read-out: Ki, U2; procyclic forms (PCF); ref De Koning and Jarvis (1998), Papageorgiou et al. (2005), Gudin et al. (2006); cited from earlier work.
Data set [1] has as its system TbT1 (P1-type nucleoside transporter). Put plainly: [3H]-thymidine transport in bloodstream forms. The class given is cell-based, Trypanosoma brucei brucei. The conditions noted are these: for effect on [3H]-thymidine transport (in words): bloodstream forms.
In the next data set the test system is 5FURes T. b. brucei. Nature of the data set: Alamar blue drug sensitivity assay, 5FURes. The class given is cell-based, Trypanosoma brucei brucei. In outline:
(§1)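 Bloodstream-form T. b. brucei s427 grown in HMI-9 with 10% FBS at 37°C under 5% CO2. Resistant lines were made by months of stepwise-increasing exposure to the analog, then cloned by limiting dilution. Viability was read by resazurin (Alamar blue) reduction. Thymidine rescue was tested by adding 100 μM thymidine.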

Another data set deals with 5F-2′dURes cells. Put plainly: Metabolomic analysis of treated 5F-2′dURes cells. The class given is cell-based, Trypanosoma brucei brucei. The settings on record: 100 μM, 8 hours.
Data set [2] deals with T. b. brucei bloodstream forms strain 427 WT. Nature of the data set: Alamar blue drug sensitivity assay, wild-type. The class given is cell-based, Trypanosoma brucei brucei. The conditions noted are these: for EC50: Trypanosoma brucei. In outline:
as §1

For data set [3], the system named is variant surface glycoprotein. Put plainly: Effect on glycosylation / variant surface glycoprotein content. The conditions noted are these: 100 μM. Format: cell-based, Trypanosoma brucei brucei.
The subject of data set [4] is DNA of T. brucei bloodstream forms. Nature of the data set: Incorporation into DNA. The class given is cell-based, Trypanosoma brucei brucei. The conditions noted are these: 100 μM, 12 hours; natural deoxynucleotides 500-5000-fold above detection limit. In outline:
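Bloodstream forms were exposed to 100 μM test compound for 12 h (37°C, 5% CO2), with untreated parallel controls. DNA was extracted by SDS/RNase A lysis overnight at 37°C and phenol/chloroform, then digested with 1000 units exonuclease III at 37°C for 48 h. The digest was mixed 1:3 with acetonitrile, centrifuged, and the supernatant analysed by HILIC–high-resolution LC-MS.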

The next data set deals with 5FOARes T. b. brucei. Put plainly: Alamar blue drug sensitivity assay, 5FOARes. Format: cell-based, Trypanosoma brucei brucei. In outline:
as §1
(In general: Alamar Blue is a resazurin reagent that responds to reducing activity.)

The subject of the next data set is 5F-2′dURes T. b. brucei. Put plainly: Alamar blue drug sensitivity assay, 5F-2′dURes. Format: cell-based, Trypanosoma brucei brucei. Put shortly: as §1
Data set [5] has as its system P1-type nucleoside transporter. Nature of the data set: [3H]-inosine uptake in bloodstream forms. The class given is cell-based, Trypanosoma brucei brucei. Put shortly: (§2)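 Log-phase cells were washed into HEPES/bicarbonate glucose buffer (pH 7.3) at 1 × 10^8/ml and mixed with an equal volume of [3H]-permeant, with or without unlabeled competitor, at ambient temperature. Uptake was stopped with ice-cold buffer containing saturating unlabeled permeant, then cells were spun through oil. Counts were corrected for nonspecific binding and Km, Vmax and Ki obtained by curve fitting. Runs were in triplicate. Thymidine: 10 μM label, 15 min. Orotic acid: 10 min.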

Data set [6] relates to s427WT T. b. brucei bloodstream forms. Put plainly: Kinetic parameters of pyrimidine transport in wild-type bloodstream forms. Format: cell-based, Trypanosoma brucei brucei. The conditions noted are these: [3H]-permeant; strain s427WT. Put shortly: as §2
The next data set has as its system 5F-2′dURes trypanosomes. Put plainly: [3H]-thymidine uptake in 5F-2′dURes. The class given is cell-based, Trypanosoma brucei brucei. Put shortly:
as §2

For data set [7], the system named is T. b. brucei bloodstream forms. Nature of the data set: [3H]-orotic acid uptake, wild-type bloodstream forms. Format: cell-based, Trypanosoma brucei brucei.
In the next data set the test system is 5-FOARes trypanosomes. Put plainly: [3H]-orotic acid uptake, 5-FOARes versus wild-type. The class given is cell-based, Trypanosoma brucei brucei. The conditions noted are these: over 10 min; two experiments. Put shortly: as §2
For the next data set, the target named is TbU3. Put plainly: [3H]-uridine transport in bloodstream forms. The conditions noted are these: read-out: Ki for inhibition of [3H]-uridine uptake; 2.5 μM [3H]-uridine, n = 3. The class given is cell-based, Trypanosoma brucei brucei.
In a further data set the test system is TbU3 uracil transporter. Nature of the data set: [3H]-uracil transport in bloodstream forms. Format: cell-based, Trypanosoma brucei brucei.
The test system of the next data set is 5-FURes T. b. brucei. Nature of the data set: Pyrimidine transport in 5-FURes bloodstream forms. The class given is cell-based, Trypanosoma brucei brucei. The conditions noted are these: [3H]-permeant; strain 5-FURes.
Where [8] appears, read: resistance factor: IC50(resistant clone)/IC50(WT).

Usually Ki stands for the dissociation constant of the complex between target and ligand, obtained from inhibition or displacement. Take `Nc1ccn([C@@H]2O[C@H](CO)[C@@H](O)[C@H]2O)c(=O)n1` [Cytidine]: the “Ki, U1” value on TbU1 was “NE, 1000”. In addition, the Ki at TbU2 is 0.057 ± 0.019 µM. For the same compound, the “effect on [3H]-thymidine transport (in words)” value (“effect” below) in [1] was “little or no effect”.

What is called EC50 is the concentration needed to bring the measured effect to its halfway point. As for `O=c1[nH]c(=O)n([C@H]2C[C@H](O)[C@@H](CO)O2)cc1F` [5Fl-2’-dUrd, 5-fluoro-2′-deoxyuridine], the EC50 came out at 3.2 µM in the data set on 5FURes T. b. brucei (Trypanosoma brucei, read-out: EC50, 5FURes, Mean); 5.2 µM in data set [2] (read-out: EC50, WT, Mean, Alamar blue assay, wild-type sensitive control strain); 18.6 ± 3 µM in data set [2] (wild-type, thymidine-free HMI-9 with 100 μM thymidine added); 0.77 ± 0.3 µM in [2] (wild-type, thymidine-free version of HMI-9); 31 µM with 5FOARes T. b. brucei (Trypanosoma brucei, read-out: EC50, 5FOARes, Mean); 4300 µM with 5F-2′dURes T. b. brucei (Trypanosoma brucei, read-out: EC50, 5F-2′dURes, Mean). Also, the “RF, 5FURes” value in the data set with 5FURes T. b. brucei (setting [8]) worked out at 0.61. Besides, the “increase in dUMP in treated 5F-2′dURes cells relative to untreated wild-type cells” value in the data set with 5F-2′dURes cells is on record as “two-fold”. Also, the “reduction of sensitivity by addition of 100 μM thymidine” value in [2] (wild-type) was 24 fold; in the data set on 5F-2′dURes T. b. brucei (5F-2′dURes cells), more than 600 fold. The “changes in variant surface glycoprotein content” value in data set [3] is reported as “no detectable changes”. In [4], the “5F-dUMP in DNA digest” value is “No 5F-dUMP was detected”. Besides, in the data set with 5FOARes T. b. brucei (setting [8]), the “RF, 5FOARes” value amounted to 5.9. In addition, in the data set on 5F-2′dURes T. b. brucei (setting [8]), the “RF, 5F-2′dURes” value was determined as 825.

What is called Km is the substrate concentration at which the rate is half of its maximum. With `O=c1[nH]cnc2c1ncn2[C@@H]1O[C@H](CO)[C@@H](O)[C@H]1O` [Inosine], the “Ki, U1” value on TbU1 is given as “NE, 1000”. Moreover, in data set [5] (read-out: Km of inosine uptake, n = 3), the Michaelis-Menten constant (Km) was 0.89 ± 0.15 µM.

In the case of `Cc1cn([C@H]2C[C@H](O)[C@@H](CO)O2)c(=O)[nH]c1=O` [Thymidine], on TbU1, the “Ki, U1” value is reported as “NE, 1000”. Moreover, the inhibitory constant (Ki) in [5] (read-out: Ki for inhibition of inosine uptake, monophasic, n = 4) is 214 ± 51 µM; on TbU2 it was 0.38 ± 0.07 µM. The Km in data set [6] is 1240 ± 310 µM; with 5F-2′dURes trypanosomes (read-out: Km of [3H]-thymidine uptake, 10 μM [3H]-thymidine), 22 ± 3 µM; in data set [1] (read-out: Km, T1, bloodstream forms (BSF)), 1240 ± 310 µM. Moreover, in data set [6], the Vmax is listed as 0.067 ± 0.008 pmol (10^7 cells)^−1s^−1. In the data set on 5F-2′dURes trypanosomes, the “increase in thymidine affinity relative to wild-type” value is more than 50 fold. Also, the “increase in transport efficiency relative to wild-type” value in the data set with 5F-2′dURes trypanosomes is recorded as “six-fold”. Moreover, in the data set with 5F-2′dURes trypanosomes (10 μM [3H]-thymidine), the “Vmax of [3H]-thymidine uptake” value was 0.013 ± 0.002 pmol(10^7 cells)^−1s^−1. In addition, the “rate of [3H]-thymidine transport” value in data set [1] (10 μM thymidine, 5-30 min) was 0.0015 ± 0.0003 pmol(10^7 cells)^−1s^−1.

As for `O=C(O)c1cc(=O)[nH]c(=O)[nH]1` [Orotic acid], the “uptake rate as fraction of the transport rate of [3H]-uracil and [3H]-5-FU” value in data set [7] is given as not above 1%. For the same compound, the “reduction of [3H]-orotic acid uptake in 5-FOARes relative to wild-type” value in the data set on 5-FOARes trypanosomes is 68.1% and 62.8%. Also, the “effect” value in data set [1] was “little or no effect”.

For the compound `O=c1cc[nH]c(=O)[nH]1` [Uracil], the Ki on TbU3 came to 1.6 ± 0.2 µM. Further, the Km is 0.46 ± 0.09 µM with TbU1 (read-out: Km, U1, bold entry); 0.54 ± 0.11 µM with TbU3 uracil transporter (read-out: Km, U3, bloodstream forms (BSF), Km of the permeant itself); 1.5 ± 0.3 µM in [6]; 0.66 ± 0.15 µM with 5-FURes T. b. brucei. Moreover, the “reduction of [3H]-uracil transport by unlabeled uracil” value in the data set with TbU3 uracil transporter (0.15 μM [3H]-uracil, 1 mM unlabeled uracil) is more than 97%. In addition, the “rate of [3H]-uracil transport” value in the data set on TbU3 uracil transporter (0.15 μM [3H]-uracil, linear for at least 120 s) is 0.034 ± 0.002 pmol (10^7 cells)^−1s^−1. Besides, the “Vmax of uracil transport” value in the data set with TbU3 uracil transporter (mean of six triplicate experiments) was 0.14 ± 0.03 pmol × 10^7 cells^−1 × s^−1. The figures for the Vmax (in data set [6]; in the data set with 5-FURes T. b. brucei) were 0.27 ± 0.05 pmol (10^7 cells)^−1s^−1 and 0.16 ± 0.02 pmol (10^7 cells)^−1s^−1, respectively. Also, the “effect” value in data set [1] was “failing to reach 50% inhibition even at 2.5 mM”.
